Converted amounts (≈) assume the structure as drawn.
Columns and labels:
Cryptococcus gattii = assay: Antifungal activity against Cryptococcus gattii incubated for 72 hrs by broth micro dilution method; format: functional
[1] = Half life in human liver microsomes at 1 uM preincubated for 5 mins followed by NADPH addition and measured for 45 mins by LC/MS analysis; format: ADME, Microsome; conditions: for t1/2: microsomes, 0.75 h, 1 µM
Cryptococcus neoformans = assay: Antifungal activity against Cryptococcus neoformans incubated for 72 hrs by broth micro dilution method; format: functional
HepG2 = assay: Cytotoxicity against human HepG2 cells assessed as reduction in cell viability at 3 uM by CellTiter-Glo luminescent cell viability assay relative to control; format: cell-based; conditions: hepg2, 3 µM
[2] = target: T1, PIGW (glucosaminyl-phosphatidylinositol-acyltransferase) (Homo sapiens, UniProt Q7Z7B1); assay: Inhibition of human PIGW expressed in Saccharomyces cerevisiae at 16 uM by spectrophotometric analysis relative to control; conditions: Saccharomyces cerevisiae expressing human PIGW
T1 sequence (Q7Z7B1 whole entry): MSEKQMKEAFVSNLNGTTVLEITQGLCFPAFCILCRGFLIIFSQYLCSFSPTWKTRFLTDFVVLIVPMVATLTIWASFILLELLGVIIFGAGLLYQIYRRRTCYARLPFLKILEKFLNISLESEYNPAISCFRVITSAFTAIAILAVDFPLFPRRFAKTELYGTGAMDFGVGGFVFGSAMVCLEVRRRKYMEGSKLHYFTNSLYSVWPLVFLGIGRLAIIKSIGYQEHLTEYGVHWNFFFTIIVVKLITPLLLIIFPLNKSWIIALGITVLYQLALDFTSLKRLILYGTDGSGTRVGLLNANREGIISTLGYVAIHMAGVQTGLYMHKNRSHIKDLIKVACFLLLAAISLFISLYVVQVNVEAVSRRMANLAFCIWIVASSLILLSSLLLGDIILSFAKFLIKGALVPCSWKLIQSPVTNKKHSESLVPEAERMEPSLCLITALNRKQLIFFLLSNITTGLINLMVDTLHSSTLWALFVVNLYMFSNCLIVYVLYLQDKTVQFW

[3] = target: T2, GPI-anchored wall transfer protein 1 (Candida albicans (strain SC5314 / ATCC MYA-2876) (Yeast)) (UniProt Q873N2); assay: Antifungal activity against Candida albicans GWT1 expressed in Saccharomyces cerevisiae assessed as overexpression ratio
T2 sequence (whole entry): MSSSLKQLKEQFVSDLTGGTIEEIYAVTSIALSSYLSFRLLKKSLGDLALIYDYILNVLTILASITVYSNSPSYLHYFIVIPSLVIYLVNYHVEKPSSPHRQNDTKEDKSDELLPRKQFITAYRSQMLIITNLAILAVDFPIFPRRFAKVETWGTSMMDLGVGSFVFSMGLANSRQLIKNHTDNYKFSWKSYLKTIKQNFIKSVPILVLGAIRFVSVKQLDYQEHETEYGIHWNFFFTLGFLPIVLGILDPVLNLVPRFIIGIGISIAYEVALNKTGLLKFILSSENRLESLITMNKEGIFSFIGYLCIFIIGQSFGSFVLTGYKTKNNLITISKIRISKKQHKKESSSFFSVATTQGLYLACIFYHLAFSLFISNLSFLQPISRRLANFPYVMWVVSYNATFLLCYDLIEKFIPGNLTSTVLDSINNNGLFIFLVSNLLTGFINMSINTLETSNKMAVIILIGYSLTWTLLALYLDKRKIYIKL
Outline: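 MICs measured against S. cerevisiae strains expressing high and low levels of Gwt1. The value is the ratio of the two strains' MICs.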

Structure (SMILES) | MIC (Cryptococcus gattii) | t1/2 [1] | MIC (Cryptococcus neoformans) | half-life at 1 µM ([1]; liver microsomes) | Cell viability (% of control) (HepG2) | inhibition at 16 µM [2] | Ratio [3]
Nc1ncccc1-c1cc(Cc2ccc(Nc3ccccc3F)nc2)no1 | 0.016 µg/mL (≈ 0.0443 µM) | 37.1 min | 0.016 µg/mL (≈ 0.0443 µM) |  |  |  | 
Nc1ncccc1-c1cc(Cc2ccc(COc3ccccc3)cc2)no1 | 0.063 µg/mL (≈ 0.176 µM) |  | 0.125 µg/mL (≈ 0.35 µM) |  |  |  | 
Nc1ncccc1-c1cc(Cc2ccc(OCCc3cccc(F)c3)nc2)no1 | 0.063 µg/mL (≈ 0.161 µM) |  | 0.063 µg/mL (≈ 0.161 µM) |  |  |  | 
O=C(c1ccc(F)cc1)C1CCN(CCn2c(=O)[nH]c3ccccc3c2=O)CC1 [KETANSERIN] |  |  |  | 40.8 min |  |  | 
Nc1ncccc1-c1cc(Cc2ccc(Oc3cccc(F)c3)nc2)no1 | 0.016 µg/mL (≈ 0.0442 µM) | 93.9 min | 0.008 µg/mL (≈ 0.0221 µM) |  | 102% | 0% | 8
Nc1ncccc1-c1cc(Cc2ccc(Cc3ccccc3)cc2)no1 | 0.008 µg/mL (≈ 0.0234 µM) |  | 0.031 µg/mL (≈ 0.0908 µM) |  |  |  | 
Nc1ncccc1-c1cc(Cc2ccc(CNc3ccccc3)cc2)no1 | 0.063 µg/mL (≈ 0.177 µM) |  | 0.125 µg/mL (≈ 0.351 µM) |  |  |  | 
Nc1ncccc1-c1cc(Cc2ccc(Oc3ccccc3F)nc2)no1 | 0.031 µg/mL (≈ 0.0855 µM) |  | 0.016 µg/mL (≈ 0.0442 µM) |  |  |  | 
Nc1ncccc1-c1cc(Cc2ccc(OCc3ccncc3)cc2)no1 | 0.008 µg/mL (≈ 0.0223 µM) | 17.3 min | 0.016 µg/mL (≈ 0.0446 µM) |  |  |  | 
Nc1ncccc1-c1cc(Cc2ccc(OCc3ccccc3F)nc2)no1 | 0.031 µg/mL (≈ 0.0824 µM) |  | 0.031 µg/mL (≈ 0.0824 µM) |  |  |  | 
Nc1ncccc1-c1cc(Cc2ccc(OCc3cccc(F)c3)nc2)no1 | 0.016 µg/mL (≈ 0.0425 µM) | 62.3 min | 0.016 µg/mL (≈ 0.0425 µM) |  | 97% | 5% | 8
Nc1ncccc1-c1cc(Cc2ccc(OCC3CCC3)nc2)no1 | 0.008 µg/mL (≈ 0.0238 µM) | 4.65 min | 0.016 µg/mL (≈ 0.0476 µM) |  |  |  | 
CC(Oc1ccc(Cc2cc(-c3cccnc3N)on2)cn1)c1ccccc1F (configuration not stated) | 0.5 µg/mL (≈ 1.28 µM) |  | 0.25 µg/mL (≈ 0.64 µM) |  |  |  | 
Nc1ncccc1-c1cc(Cc2ccc(CNCc3ccn[nH]3)cc2)no1 | > 4 µg/mL |  | > 4 µg/mL |  |  |  | 
Nc1ncccc1-c1cc(Cc2ccc(Cc3ccco3)cc2)no1 | 0.016 µg/mL (≈ 0.0483 µM) | 3.15 min | 0.016 µg/mL (≈ 0.0483 µM) |  |  |  | 
Nc1ncccc1-c1cc(Cc2ccc(COc3ccccn3)cc2)no1 [MANOGEPIX] | 0.125 µg/mL (≈ 0.349 µM) | 49.9 min | 0.25 µg/mL (≈ 0.698 µM) |  | 98% | 0% | 8
Nc1ncccc1-c1cc(Cc2ccc(Cc3ccc(F)o3)cc2)no1 | 0.016 µg/mL (≈ 0.0458 µM) | 14.4 min | 0.016 µg/mL (≈ 0.0458 µM) |  |  |  | 

Structure (SMILES) | MIC (Cryptococcus gattii) | t1/2 [1] | MIC (Cryptococcus neoformans) | half-life at 1 µM ([1]; liver microsomes) | Cell viability (% of control) (HepG2) | inhibition at 16 µM [2] | Ratio [3]
Cc1nccc(NCc2ccc(Cc3cc(-c4cccnc4N)on3)cc2)n1 | > 4 µg/mL |  | > 4 µg/mL |  |  |  | 
Nc1ncccc1-c1cc(Cc2ccc(OCc3cccc(Cl)c3)nc2)no1 | 0.016 µg/mL (≈ 0.0407 µM) |  | 0.016 µg/mL (≈ 0.0407 µM) |  | 98% | 80% | 4
Nc1ncccc1-c1cc(Cc2ccc(OCc3ccncc3)nc2)no1 | 0.008 µg/mL (≈ 0.0223 µM) | 20.3 min | 0.008 µg/mL (≈ 0.0223 µM) |  |  |  | 
Nc1ncccc1-c1cc(Cc2ccc(Oc3ccccn3)cc2)no1 | 0.008 µg/mL (≈ 0.0232 µM) | 61.5 min | 0.016 µg/mL (≈ 0.0465 µM) |  | 77% |  | 
Nc1ncccc1-c1cc(Cc2ccc(Oc3cccc(F)n3)cc2)no1 | 0.004 µg/mL (≈ 0.011 µM) | 43 min | 0.008 µg/mL (≈ 0.0221 µM) |  | 93% | 0% | 16
Nc1ncccc1-c1cc(Cc2ccc(CNc3cccc(F)n3)cc2)no1 | 0.25 µg/mL (≈ 0.666 µM) |  | 0.25 µg/mL (≈ 0.666 µM) |  |  |  | 
Cc1occc1COc1ccc(Cc2cc(-c3cccnc3N)on2)cn1 | 2 µg/mL (≈ 5.52 µM) |  | 2 µg/mL (≈ 5.52 µM) |  |  |  | 
Nc1ncccc1-c1cc(Cc2ccc(OCc3ccoc3)nc2)no1 | 0.031 µg/mL (≈ 0.089 µM) |  | 0.016 µg/mL (≈ 0.0459 µM) |  |  |  | 
Nc1ncccc1-c1cc(Cc2ccc(Cn3cccn3)cc2)no1 | 0.063 µg/mL (≈ 0.19 µM) |  | 0.25 µg/mL (≈ 0.754 µM) |  |  |  | 
Nc1ncccc1-c1cc(Cc2ccc(CCc3ccccc3)cc2)no1 | 0.5 µg/mL (≈ 1.41 µM) |  | 0.5 µg/mL (≈ 1.41 µM) |  |  |  | 
Nc1ncccc1-c1cc(Cc2ccc(Cc3cccc(F)n3)cc2)no1 | 0.016 µg/mL (≈ 0.0444 µM) |  | 0.031 µg/mL (≈ 0.086 µM) |  |  |  | 
Nc1ncccc1-c1cc(Cc2ccnc(OCc3cccc(F)c3)c2)no1 | 0.031 µg/mL (≈ 0.0824 µM) |  | 0.031 µg/mL (≈ 0.0824 µM) |  |  |  | 
Nc1ncccc1-c1cc(Cc2ccc(OCc3ccccc3)cc2)no1 | 0.031 µg/mL (≈ 0.0867 µM) |  | 0.031 µg/mL (≈ 0.0867 µM) |  |  |  | 
Nc1ncccc1-c1cc(Cc2ccc(OCCc3ccccc3F)nc2)no1 | 0.031 µg/mL (≈ 0.0794 µM) |  | 0.031 µg/mL (≈ 0.0794 µM) |  |  |  | 
Nc1ncccc1-c1cc(Cc2ccc(OCC3CC3)nc2)no1 | 0.016 µg/mL (≈ 0.0496 µM) |  | 0.031 µg/mL (≈ 0.0962 µM) |  |  |  | 
Nc1ncccc1-c1cc(Cc2ccnc(OCCc3cccc(F)c3)c2)no1 | 1 µg/mL (≈ 2.56 µM) |  | 0.5 µg/mL (≈ 1.28 µM) |  |  |  | 

— ChEMBL document CHEMBL4406888, “Synthesis of analogs of the Gwt1 inhibitor manogepix (APX001A) and in vitro evaluation against Cryptococcus spp” (Bioorg Med Chem Lett, 2019)
